Reference: ChEMBL document CHEMBL2202989, “New adamantane phenylalkylamines with σ-receptor binding affinity and anticancer activity, associated with putative antagonism of neuropathic pain” (J Med Chem, 2012)

How the values were obtained:
[1] = (§1) Growth inhibition of human NHDF cells after 48 hrs by SRB assay; assay type: cell-based; details: NHDF cells
How it was run: (§2)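 Cells grown in RPMI 1640 with 5% heat-inactivated FCS, 2 mM L-glutamine and antibiotics, 37 °C, 5% CO2. Seeded at 3500–30000 cells/well and left 24 h before dosing. DMSO solutions added at 10-fold dilutions from 100 to 0.01 μM for 48 h. Cells TCA-fixed and SRB-stained, absorbance read at 540 nm; GI50 derived against the time-zero plate.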

NHDF = assay: as §1; assay type: cell-based; details: nhdf, 48 h; how it was run: as §2
U-251 = assay: Growth inhibition of human U251 cells after 48 hrs by SRB assay; assay type: functional; details: U-251, 48 h; for CC50: read-out: LC50 (the source's name); how it was run: as §2
BXPC-3 = assay: Growth inhibition of human BxPC3 cells after 48 hrs by SRB assay; assay type: functional; details: BXPC-3, 48 h; how it was run: as §2
IGROV-1 = assay: Growth inhibition of human IGROV1 cells after 48 hrs by SRB assay; assay type: functional; details: IGROV-1, 48 h; for CC50: read-out: LC50 (the source's name); how it was run: as §2
[2] = Growth inhibition of human MSC cells after 48 hrs by SRB assay; assay type: cell-based; how it was run: as §2
OVCAR-5 = assay: Growth inhibition of human OVCAR5 cells after 48 hrs by SRB assay; assay type: functional; details: OVCAR-5, 48 h; for CC50: read-out: LC50 (the source's name); how it was run: as §2
MIA PaCa-2 = assay: Growth inhibition of human MIAPaCa2 cells after 48 hrs by SRB assay; assay type: functional; details: MIA PaCa-2, 48 h; for CC50: read-out: LC50 (the source's name); how it was run: as §2
MCF7 = assay: Growth inhibition of human MCF7 cells after 48 hrs by SRB assay; assay type: functional; details: MCF7, 48 h; for CC50: read-out: LC50 (the source's name); how it was run: as §2
[3] = (§3) Growth inhibition of human HUVEC cells after 48 hrs by SRB assay; assay type: cell-based; details: HUVEC cells; how it was run: as §2
HUVEC = assay: as §3; assay type: cell-based; details: huvec, 48 h; how it was run: as §2
SK-HEP1 = assay: Growth inhibition of human SKHEP1 cells after 48 hrs by SRB assay; assay type: functional; details: SK-HEP1, 48 h; for CC50: read-out: LC50 (the source's name); how it was run: as §2
HCT-15 = assay: Growth inhibition of human HCT15 cells after 48 hrs by SRB assay; assay type: functional; details: HCT-15, 48 h; for CC50: read-out: LC50 (the source's name); how it was run: as §2
PC-3 = assay: Growth inhibition of human PC3 cells after 48 hrs by SRB assay; assay type: functional; details: PC-3, 48 h; for CC50: read-out: LC50 (the source's name); how it was run: as §2
HL-60(TB) = assay: Growth inhibition of human HL-60(TB) cells after 48 hrs by SRB assay; assay type: functional; details: HL-60, 48 h; for CC50: read-out: LC50 (the source's name)
How it was run: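 Cells kept in RPMI 1640 with 5% FCS at 37 °C, 5% CO2, and seeded 24 h before dosing. Compound given from DMSO at 10-fold dilutions, 100 to 0.01 μM, for 48 h. Cells fixed with TCA, stained with SRB, absorbance read at 540 nm. GI50 taken from a time-zero plate.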

DU-145 = assay: Growth inhibition of human DU145 cells after 48 hrs by SRB assay; assay type: functional; details: DU-145, 48 h; for CC50: read-out: LC50 (the source's name); how it was run: as §2
[4] = biological target: Sigma non-opioid intracellular receptor 1 (Homo sapiens, UniProt Q99720); assay: Displacement of [3H]-(+)-pentazocine from sigma 1 receptor in human Jurkat cell membrane; assay type: cell membranes
Sigma non-opioid intracellular receptor 1, sequence (Q99720 whole entry): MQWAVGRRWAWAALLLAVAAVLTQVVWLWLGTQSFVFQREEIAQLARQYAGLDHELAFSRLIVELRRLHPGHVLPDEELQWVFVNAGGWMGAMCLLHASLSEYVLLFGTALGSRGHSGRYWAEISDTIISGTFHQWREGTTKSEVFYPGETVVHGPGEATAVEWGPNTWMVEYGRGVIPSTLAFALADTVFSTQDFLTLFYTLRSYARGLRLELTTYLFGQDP
How it was run: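 Jurkat cell membranes incubated with 8 nM [3H](+)-pentazocine and a range of test concentrations for 2 h at 22 °C in Tris-HCl buffer, pH 7.4. Nonspecific binding defined with 10 μM haloperidol. Run in triplicate.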

[5] = Displacement of [3H]1,3-di-otolylguanidine from sigma 2 receptor in rat cerebral cortex membranes; assay type: cell membranes, Membrane
How it was run: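 Rat cerebral cortex membranes incubated with 5 nM [3H]DTG plus 300 nM (+)-pentazocine to mask σ1 sites, together with a range of test concentrations, 2 h at 22 °C in Tris-HCl, pH 7.4. Nonspecific binding defined with 10 μM haloperidol.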

SMILES	GI50 at 48 h [1]	LC50 (NHDF)	TGI (NHDF)	GI50 (U-251)	TGI (U-251)	CC50 (U-251)	GI50 (BXPC-3)	LC50 (BXPC-3)	TGI (BXPC-3)	TGI [2]	GI50 (OVCAR-5)	TGI (OVCAR-5)	CC50 (OVCAR-5)	GI50 (MIA PaCa-2)	TGI (MIA PaCa-2)	CC50 (MIA PaCa-2)	GI50 (MCF7)	TGI (MCF7)	CC50 (MCF7)	GI50 at 48 h [3]	further results
CCN1CCN(CCc2ccc(C(c3ccccc3)C34CC5CC(CC(C5)C3)C4)cc2)CC1 (centres undefined)	7.31 µM	100 µM	83.6 µM	3.54 µM	6.19 µM	0.00847 µM	8.35 µM	0.0898 µM	45.2 µM	2.93 µM	28.1 µM	53.8 µM	0.0685 µM	20.9 µM	49.2 µM	0.0775 µM	3.9 µM	8.5 µM	0.0971 µM	5.1 µM	GI50 (IGROV-1): 4.49 µM; TGI (IGROV-1): 9.83 µM; CC50 (IGROV-1): 0.0968 µM; LC50 (HUVEC): 9.62 µM; TGI (HUVEC): 7.36 µM; GI50 (SK-HEP1): 4.14 µM; TGI (SK-HEP1): 7.66 µM; CC50 (SK-HEP1): 0.1 µM; GI50 (HCT-15): 5.64 µM; TGI (HCT-15): 17.2 µM; CC50 (HCT-15): 0.1 µM; GI50 (PC-3): 4.83 µM; TGI (PC-3): 9.53 µM; CC50 (PC-3): 0.0867 µM
c1ccc(C(c2ccc(CCN3CCCCC3)cc2)C23CC4CC(CC(C4)C2)C3)cc1 (centres undefined)	18.6 µM	99.34 µM	59 µM	24.8 µM	55.8 µM	0.0867 µM	64.7 µM	0.1 µM	100 µM	18.3 µM	37.3 µM	67.8 µM	0.0977 µM	35.5 µM	63.3 µM	0.0911 µM	6.93 µM	42.4 µM	0.0985 µM	5.31 µM	GI50 (IGROV-1): 17.7 µM; TGI (IGROV-1): 43.7 µM; CC50 (IGROV-1): 0.0687 µM; LC50 (HUVEC): 100 µM; TGI (HUVEC): 9.33 µM; GI50 (SK-HEP1): 8.61 µM; TGI (SK-HEP1): 58.2 µM; CC50 (SK-HEP1): 0.1 µM; GI50 (HCT-15): 9.12 µM; TGI (HCT-15): 43.7 µM; CC50 (HCT-15): 0.082 µM; GI50 (PC-3): 11.6 µM; TGI (PC-3): 41.2 µM; CC50 (PC-3): 0.092 µM
c1ccc(C(c2ccc(CN3CCCCC3)cc2)C23CC4CC(CC(C4)C2)C3)cc1 (centres undefined)	23.7 µM	81.19 µM	52.5 µM	8.6 µM	40.2 µM	0.0758 µM	15.8 µM	0.0874 µM	51.6 µM	20.1 µM	31.1 µM	60.8 µM	0.0915 µM	7.98 µM	43.2 µM	0.0813 µM	8.89 µM	43 µM	0.0806 µM	5.11 µM	GI50 (HL-60(TB)): 0.00591 µM; TGI (HL-60(TB)): 0.0729 µM; CC50 (HL-60(TB)): 0.1 µM; GI50 (DU-145): 8.98 µM; TGI (DU-145): 47.3 µM; CC50 (DU-145): 0.089 µM; LC50 (HUVEC): 72.47 µM; TGI (HUVEC): 21.7 µM; GI50 (SK-HEP1): 7.46 µM; TGI (SK-HEP1): 38.4 µM; CC50 (SK-HEP1): 0.0822 µM; GI50 (HCT-15): 8.8 µM; TGI (HCT-15): 79 µM; CC50 (HCT-15): 0.1 µM; GI50 (PC-3): 6.07 µM; TGI (PC-3): 26.2 µM; CC50 (PC-3): 0.0813 µM
CN1CCN(Cc2ccc(C(c3ccccc3)C34CC5CC(CC(C5)C3)C4)cc2)CC1 (centres undefined)	5.12 µM	100 µM	10.4 µM	3.62 µM	6.55 µM	0.00947 µM	4.83 µM	0.00913 µM	6.98 µM	4.44 µM	5.31 µM	19.7 µM	0.0577 µM	3.61 µM	6.34 µM	0.00906 µM	2.25 µM	5.29 µM	0.00833 µM	4.12 µM	IC50 [4]: 0.0052 µM; GI50 (HL-60(TB)): 0.00463 µM; TGI (HL-60(TB)): 0.00914 µM; CC50 (HL-60(TB)): 0.1 µM; GI50 (DU-145): 3.01 µM; TGI (DU-145): 6.41 µM; CC50 (DU-145): 0.00908 µM; LC50 (HUVEC): 100 µM; TGI (HUVEC): 7.3 µM; GI50 (SK-HEP1): 3.35 µM; TGI (SK-HEP1): 5.97 µM; CC50 (SK-HEP1): 0.00859 µM; IC50 [5]: 0.11 µM; GI50 (HCT-15): 3.5 µM; TGI (HCT-15): 6.3 µM; CC50 (HCT-15): 0.0091 µM; GI50 (PC-3): 3.55 µM; TGI (PC-3): 6.25 µM; CC50 (PC-3): 0.0685 µM
